According to publication PMC3742633 (Molecular cancer therapeutics, 2013):

Tests used:
SNB-19 = assay: NCI 60 cell line screen, Sulforhodamine B Assay; assay type: cell-based; conditions: Homo sapiens, SNB-19, 48 h
In short: (§1)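 Run through the National Cancer Institute 60 cell line screening service on its panel of 59 human cancer lines in vitro. Cytostatic/toxic effect was read as cellular protein content (sulforhodamine B) over 48 h.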

SF-268 = assay: NCI 60 cell line screen, Sulforhodamine B Assay; assay type: cell-based; conditions: Homo sapiens, SF-268, 48 h
In short: (§2)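 Run through the NCI-60 screening service: human cancer cell lines exposed to test compound for 48 h. Growth read as cellular protein content by sulforhodamine B staining, and GI50 derived from this.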

HS 578T = assay: NCI 60 cell line screen, Sulforhodamine B Assay; assay type: cell-based; conditions: Homo sapiens, 48 h
In short: as §2

Solubility = assay type: physicochemical
[1] = tested on: BxPC-3 pancreatic cancer cells; assay: BxPC-3 xenograft tumor growth; assay type: in vivo, Balb/C athymic mice; conditions: 25 mg/kg i.p. every 3 days × 4; similarly to gemcitabine
ACHN = assay: NCI 60 cell line screen, Sulforhodamine B Assay; assay type: cell-based; conditions: Homo sapiens, 48 h
In short: as §2

HL-60(TB) = assay: NCI 60 cell line screen, Sulforhodamine B Assay; assay type: cell-based; conditions: Homo sapiens, HL-60, 48 h
In short: as §2

OVCAR-8 = assay: NCI 60 cell line screen, Sulforhodamine B Assay; assay type: cell-based; conditions: Homo sapiens, OVCAR-8, 48 h
In short: as §2

HCT-15 = assay: NCI 60 cell line screen, Sulforhodamine B Assay; assay type: cell-based; conditions: Homo sapiens, HCT-15, 48 h
In short: as §2

HCT-116 = assay: NCI 60 cell line screen, Sulforhodamine B Assay; assay type: cell-based; conditions: Homo sapiens, HCT-116, 48 h
In short: as §2

T-47D = assay: NCI 60 cell line screen, Sulforhodamine B Assay; assay type: cell-based; conditions: Homo sapiens, T47D, 48 h
In short: as §1

hexokinase = assay: Activity of purified hexokinase; assay type: biochemical; conditions: up to 100 μM; data not shown
NCI-H522 = assay: NCI 60 cell line screen, Sulforhodamine B Assay; assay type: cell-based; conditions: Homo sapiens, NCI-H522, 48 h
In short: as §2

phosphoglucoseisomerase = phosphoglucoseisomerase (Homo sapiens, UniProt P06744); assay: Activity of purified phosphoglucoseisomerase; assay type: biochemical; conditions: up to 100 μM; data not shown
RPMI-8226 = assay: NCI 60 cell line screen, Sulforhodamine B Assay; assay type: cell-based; conditions: Homo sapiens, RPMI-8226, 48 h
In short: as §2

Jurkat or H522 cells = assay: 2-[1-14C]-deoxy-D-glucose uptake; assay type: cell-based, human; conditions: three hours exposure, Jurkat and H522
In short: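 Jurkat or H522 cells in RPMI 1640 + 10% FCS + 50 μg/ml gentamycin at 100,000/ml, treated immediately with DMSO vehicle or test compound for 3 h. Washed in glucose-free RPMI, 30 min with inhibitor, then 1 h with 14C-2-deoxyglucose (0.1 μCi/μl stock). Ice-cold washes, 0.5% SDS lysis, scintillation counting; counts normalized to BCA protein.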

NCI-H23 = assay: NCI 60 cell line screen, Sulforhodamine B Assay; assay type: cell-based; conditions: Homo sapiens, NCI-H23, 48 h
In short: as §2

[2] = Tolerability of intraperitoneal PFK15; conditions: 25 mg/kg i.p. every three days
SK-OV-3 = assay: NCI 60 cell line screen, Sulforhodamine B Assay; assay type: cell-based; conditions: Homo sapiens, SK-OV-3, 48 h
In short: as §1

[3] = tested on: Jurkat T cell leukemia cells; assay: Annexin V / propidium iodide flow cytometry; assay type: cell-based, human; conditions: five hours
[4] = tested on: H522 human lung adenocarcinoma cells; assay: Cell viability, trypan blue exclusion; assay type: cell-based; conditions: NCI-H522, 48 h, read-out: IC50 cytotoxic effects (viability)
RXF 393 = assay: NCI 60 cell line screen, Sulforhodamine B Assay; assay type: cell-based; conditions: Homo sapiens, RXF 393, 48 h
In short: as §2

SR = assay: NCI 60 cell line screen, Sulforhodamine B Assay; assay type: cell-based; conditions: Homo sapiens, 48 h
In short: as §1

SK-MEL-28 = assay: NCI 60 cell line screen, Sulforhodamine B Assay; assay type: cell-based; conditions: Homo sapiens, SK-MEL-28, 48 h
In short: as §1

KM12 = assay: NCI 60 cell line screen, Sulforhodamine B Assay; assay type: cell-based; conditions: Homo sapiens, KM12, 48 h
In short: as §2

EKVX = assay: NCI 60 cell line screen, Sulforhodamine B Assay; assay type: cell-based; conditions: Homo sapiens, 48 h
In short: as §2

[5] = Pharmacokinetic profile after IV administration; assay type: in vivo, female C57Bl/6 mice; conditions: plasma
In short: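 Test compound was given IV to female C57Bl/6 mice, with 8 time points and 3 animals per time point. Plasma was extracted with acetonitrile and analysed by LC-MS/MS on a polar reverse-phase column with a 0.5% formic acid acetonitrile/water mobile phase. Tmax, Cmax, volume of distribution, half-life, clearance, AUCs and MRT were calculated from the concentration–time data.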

OVCAR-5 = assay: NCI 60 cell line screen, Sulforhodamine B Assay; assay type: cell-based; conditions: Homo sapiens, OVCAR-5, 48 h
In short: as §2

NCI-H460 = assay: NCI 60 cell line screen, Sulforhodamine B Assay; assay type: cell-based; conditions: Homo sapiens, NCI-H460, 48 h
In short: as §2

purified PFK-1 = assay: Activity of purified PFK-1; assay type: biochemical; conditions: up to 100 μM; data not shown
HT29 = assay: NCI 60 cell line screen, Sulforhodamine B Assay; assay type: cell-based; conditions: Homo sapiens, HT-29, 48 h
In short: as §2

SW-620 = assay: NCI 60 cell line screen, Sulforhodamine B Assay; assay type: cell-based; conditions: Homo sapiens, SW-620, 48 h
In short: as §1

OVCAR-4 = assay: NCI 60 cell line screen, Sulforhodamine B Assay; assay type: cell-based; conditions: Homo sapiens, OVCAR-4, 48 h
In short: as §2

COLO 205 = assay: NCI 60 cell line screen, Sulforhodamine B Assay; assay type: cell-based; conditions: Homo sapiens, COLO 205, 48 h
In short: as §2

LOX IMVI = assay: NCI 60 cell line screen, Sulforhodamine B Assay; assay type: cell-based; conditions: Homo sapiens, 48 h
In short: as §2

PFKFB4 = PFKFB4 (Homo sapiens, UniProt Q16877); assay: Activity of purified PFKFB4; assay type: biochemical; conditions: up to 100 μM; data not shown
SF-295 = assay: NCI 60 cell line screen, Sulforhodamine B Assay; assay type: cell-based; conditions: Homo sapiens, SF-295, 48 h
In short: as §2

[6] = female, C57Bl/6, mouse, iv, 5 mg/kg

Chain of PFKFB4 (Q16877 whole entry, species assumed): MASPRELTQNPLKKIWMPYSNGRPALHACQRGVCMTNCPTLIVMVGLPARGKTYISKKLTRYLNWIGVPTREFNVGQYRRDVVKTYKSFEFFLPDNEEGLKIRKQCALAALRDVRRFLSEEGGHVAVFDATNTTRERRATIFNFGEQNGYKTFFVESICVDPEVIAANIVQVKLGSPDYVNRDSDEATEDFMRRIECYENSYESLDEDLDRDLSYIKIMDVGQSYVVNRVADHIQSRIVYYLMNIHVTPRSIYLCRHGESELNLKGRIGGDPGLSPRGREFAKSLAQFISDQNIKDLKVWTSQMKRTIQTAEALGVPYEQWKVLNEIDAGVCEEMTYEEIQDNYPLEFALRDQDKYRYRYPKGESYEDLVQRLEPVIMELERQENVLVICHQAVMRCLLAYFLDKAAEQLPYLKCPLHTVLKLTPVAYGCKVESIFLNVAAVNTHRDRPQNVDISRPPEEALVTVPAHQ

**Q.** Which GI50 (SNB-19) does the source give for `O=C(C=Cc1ccc2ccccc2n1)c1ccncc1` [PFK15, 1-(4-pyridinyl)-3-(2-quinolinyl)-2-propen-1-one] here?
**A.** 4570 nM

**Q.** What about the GI50 (SF-268) of the same compound?
**A.** 5250 nM

**Q.** What about the GI50 (HS 578T) of the same compound?
**A.** 20900 nM

**Q.** What about the solubility (Solubility) of the same compound?
**A.** limited solubility

**Q.** What about the “growth of pancreatic adenocarcinomas (BxPC-3)” value [1] of the same compound?
**A.** suppressed the growth

**Q.** What about the GI50 (ACHN) of the same compound?
**A.** 2040 nM

**Q.** And the GI50 (HL-60(TB))?
**A.** 2040 nM

**Q.** What about the GI50 (OVCAR-8) of the same compound?
**A.** 1820 nM

**Q.** And the GI50 (HCT-15)?
**A.** 1100 nM

**Q.** And the GI50 (HCT-116)?
**A.** 1320 nM

**Q.** What about the GI50 (T-47D) of the same compound?
**A.** 3630 nM

**Q.** What about the “inhibition of activity of purified hexokinase” value (hexokinase) of the same compound?
**A.** not inhibit

**Q.** What about the GI50 (NCI-H522) of the same compound?
**A.** 1740 nM

**Q.** What about the “inhibition of activity of purified phosphoglucoseisomerase” value (phosphoglucoseisomerase) of the same compound?
**A.** not inhibit

**Q.** And the GI50 (RPMI-8226)?
**A.** 2190 nM

**Q.** And the “effect on glucose uptake (14C-2DG)” value (Jurkat or H522 cells)?
**A.** reduced

**Q.** And the GI50 (NCI-H23)?
**A.** 3160 nM

**Q.** And the body mass loss [2]?
**A.** < 10%

**Q.** What about the “end organ toxicity based on blood, urine and histological analyses” value [2] of the same compound?
**A.** no end organ toxicity

**Q.** And the GI50 (SK-OV-3)?
**A.** 15100 nM

**Q.** And the “cells undergoing early apoptosis (Annexin V+/PI−)” value ([3]; 3 μM)?
**A.** increased

**Q.** And the “cells undergoing late apoptosis (Annexin V+/PI+)” value ([3]; 3 and 20 μM)?
**A.** dose-dependent increase

**Q.** What about the IC50 [4] of the same compound?
**A.** 720 nM

**Q.** And the GI50 (RXF 393)?
**A.** 1700 nM

**Q.** And the GI50 (SR)?
**A.** 230 nM

**Q.** And the GI50 (SK-MEL-28)?
**A.** 2090 nM

**Q.** What about the GI50 (KM12) of the same compound?
**A.** 1950 nM

**Q.** What about the GI50 (EKVX) of the same compound?
**A.** 12900 nM

**Q.** And the AUC0-inf ([5]; IV, C57Bl/6 mice)?
**A.** 1804 ng/h/mL

**Q.** What about the Cmax [5, 6] of the same compound?
**A.** 3050 ng/mL

**Q.** What about the clearance [5, 6] of the same compound?
**A.** 46.2 mL/min/kg

**Q.** What about the half-life [5, 6] of the same compound?
**A.** 5.1 h

**Q.** And the GI50 (OVCAR-5)?
**A.** 5370 nM

**Q.** And the GI50 (NCI-H460)?
**A.** 3470 nM

**Q.** What about the “inhibition of activity of purified PFK-1” value (purified PFK-1) of the same compound?
**A.** not inhibit

**Q.** What about the GI50 (HT29) of the same compound?
**A.** 2510 nM

**Q.** What about the GI50 (SW-620) of the same compound?
**A.** 1700 nM

**Q.** And the GI50 (OVCAR-4)?
**A.** 2340 nM

**Q.** What about the GI50 (COLO 205) of the same compound?
**A.** 2450 nM

**Q.** And the GI50 (LOX IMVI)?
**A.** 1660 nM

**Q.** What about the “inhibition of activity of purified PFKFB4” value (PFKFB4) of the same compound?
**A.** not inhibit

**Q.** What about the GI50 (SF-295) of the same compound?
**A.** 13500 nM
